Reference: ChEMBL document CHEMBL1139887, “Glycosides from the stem bark of Fraxinus sieboldiana” (J Nat Prod, 2007)

Tests used:
[1] = test system: Peritoneal macrophage cell; test: Inhibition of LPS-induced TNFalpha secretion in C57BL/6J mouse peritoneal macrophages at 10 uM after 24 hrs; format: functional
How it was run: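 Macrophages from male C57BL6J mice, harvested 4 days after i.p. thioglycollate. Cells adhered 2 h, then 24 h at 37 °C with compound (10^-5 M final), LPS 1 µg/mL and 5% FCS. Supernatant put on L929 cells with actinomycin D 0.5 µg/mL for 20 h, then MTT 4 h, A570. Triplicate wells. Inhibition = (L−S)/(L−B)×100. Indomethacin reference.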

[2] = test system: HCT-8; test: Cytotoxicity against human HCT8 cells; format: cell-based
[3] = test system: Liver microsomes; test: Antioxidant activity in rat liver microsomes assessed as inhibition of ferrous-cystine-induced lipid peroxidation after 15 mins; format: functional, Microsome
How it was run: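 Microsomes from rat liver suspended in 100 mM Tris-HCl pH 7.4. Then 50 µM FeSO4 added and a further 15 min at 37 °C. Stopped with 20% TCA and spun. Supernatant heated with 0.67% TBA 10 min, read at 532 nm. Tested over several concentrations.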

[4] = Cytotoxicity against human Bel7402 cells; format: cell-based; settings: Bel-7402
[5] = test system: A2780; test: Cytotoxicity against human A2780 cells; format: cell-based
[6] = Cytotoxicity against human BGC823 cells; format: cell-based; settings: BGC-823
[7] = test system: A549; test: Cytotoxicity against human A549 cells; format: cell-based
[8] = test system: Peritoneal macrophage cell; test: Inhibition of LPS-induced TNFalpha secretion in C57BL/6J mouse peritoneal macrophages after 24 hrs; format: functional, cell-based

COc1ccc2c(c1)c(CC(=O)O)c(C)n2C(=O)c1ccc(Cl)cc1 [INDOMETHACIN]
inhibition at 10 µM [1]: 33.2%

O=C(/C=C/c1ccc(O)c(O)c1)OC[C@H]1O[C@H]2OC[C@H](c3ccc(O)c(O)c3)O[C@@H]2[C@@H](O)[C@@H]1O [PLANTASIOSIDE]
IC50 [2]: 3.4 µM

COc1cc([C@H](O)[C@@H](O)CO)cc(OC)c1O[C@@H]1O[C@H](CO)[C@@H](O)[C@H](O)[C@H]1O
IC50 [3]: > 10 µM
IC50 [4]: > 5 µM
IC50 [2]: > 5 µM
IC50 [5]: > 5 µM
IC50 [6]: > 5 µM
inhibition at 10 µM [1]: 28.2%
IC50 [7]: > 5 µM

COc1cc(C(=O)OC[C@H]2O[C@@H](Oc3cc4ccc(=O)oc4cc3O)[C@H](O)[C@@H](O)[C@@H]2O)ccc1O[C@@H]1O[C@H](CO)[C@@H](O)[C@H](O)[C@H]1O
IC50 [3]: > 10 µM
IC50 [4]: > 5 µM
IC50 [2]: > 5 µM
IC50 [5]: > 5 µM
IC50 [6]: > 5 µM
inhibition at 10 µM [1]: 30.8%
IC50 [7]: > 5 µM

COc1cc(O[C@@H]2O[C@H](CO)[C@@H](O)[C@H](O)[C@H]2O)cc(OC)c1O[C@@H]1O[C@H](CO)[C@@H](O)[C@H](O)[C@H]1O
IC50 [3]: > 10 µM
IC50 [4]: > 5 µM
IC50 [2]: > 5 µM
IC50 [5]: > 5 µM
IC50 [6]: > 5 µM
inhibition at 10 µM [1]: 25.2%
IC50 [7]: > 5 µM

COc1cc(O[C@@H]2O[C@H](CO)[C@@H](O)[C@H](O)[C@H]2O)ccc1O[C@@H]1O[C@H](CO)[C@@H](O)[C@H](O)[C@H]1O
IC50 [3]: > 10 µM
IC50 [4]: > 5 µM
IC50 [2]: > 5 µM
IC50 [5]: > 5 µM
IC50 [6]: > 5 µM
inhibition at 10 µM [1]: 16.3%
IC50 [7]: > 5 µM

OC[C@@]1(O)CO[C@@H](OC[C@H]2O[C@@H](OCCc3ccc(O)c(O)c3)[C@H](O)[C@@H](O)[C@@H]2O)[C@@H]1O
IC50 [3]: 0.9 µM
IC50 [4]: > 5 µM
IC50 [2]: > 5 µM
IC50 [5]: > 5 µM
IC50 [6]: > 5 µM
inhibition at 10 µM [1]: 28.8%
IC50 [7]: > 5 µM

CC1=C[C@@H](C2=C(C)CC[C@H](O[C@@H]3O[C@H](CO)[C@@H](O)[C@H](O)[C@H]3O)C2(C)C)[C@@H](/C=C(/C)C(=O)O)OC1 [FRAXINUACIDOSIDE]
IC50 [3]: > 10 µM
IC50 [4]: > 5 µM
IC50 [2]: > 5 µM
IC50 [5]: > 5 µM
IC50 [6]: > 5 µM
IC50 [7]: > 5 µM

COc1cc([C@@H](O)[C@H](O)CO)cc(OC)c1O[C@@H]1O[C@H](CO)[C@@H](O)[C@H](O)[C@H]1O
IC50 [3]: > 10 µM
IC50 [4]: > 5 µM
IC50 [2]: > 5 µM
IC50 [5]: > 5 µM
IC50 [6]: > 5 µM
inhibition at 10 µM [1]: 27.5%
IC50 [7]: > 5 µM

COc1cc([C@@H](O)[C@@H](O)CO)cc(OC)c1O[C@@H]1O[C@H](CO)[C@@H](O)[C@H](O)[C@H]1O
IC50 [3]: > 10 µM
IC50 [4]: > 5 µM
IC50 [2]: > 5 µM
IC50 [5]: > 5 µM
IC50 [6]: > 5 µM
inhibition at 10 µM [1]: 26.6%
IC50 [7]: > 5 µM

COc1cc(CCO[C@@H]2O[C@H](CO[C@@H]3OC[C@](O)(CO)[C@H]3O)[C@@H](O)[C@H](O)[C@H]2O)ccc1O
IC50 [3]: > 10 µM
IC50 [4]: > 5 µM
IC50 [2]: > 5 µM
IC50 [5]: > 5 µM
IC50 [6]: > 5 µM
IC50 [8]: 1.6 µM
inhibition at 10 µM [1]: 44.3%
IC50 [7]: > 5 µM
